In ChEMBL document CHEMBL1641460, “Potent and selective thiophene urea-templated inhibitors of S6K” (Bioorg Med Chem Lett, 2011):
Values after ≈ are worked out from the molar mass of the structure shown.

How the values were obtained:
[1] = target: Tyrosine-protein kinase JAK3 (Homo sapiens) (UniProt P52333); experiment: Inhibition of JAK3 at 10 uM
[2] = target: Casein kinase II subunit alpha (Homo sapiens) (UniProt P68400); experiment: Inhibition of CSNK2A1 at 1 uM
[3] = Kinetic solubility of the compound in 50 mM phosphate buffer at pH 6.5; type: physicochemical
[4] = target: Calcium/calmodulin-dependent protein kinase type 1 (Homo sapiens) (UniProt Q14012); experiment: Inhibition of CAMK1 at 1 uM
[5] = target: Mitogen-activated protein kinase 14 (Homo sapiens) (UniProt Q16539); experiment: Inhibition of MAPK14 at 1 uM
[6] = target: High affinity nerve growth factor receptor (Homo sapiens) (UniProt P04629); experiment: Inhibition of NTRK1 at 10 uM
[7] = target: Protein kinase C beta type (Homo sapiens) (UniProt P05771); experiment: Inhibition of PRKCB at 10 uM
CYP2C9 = CYP2C9 (Homo sapiens, UniProt P11712); experiment: Inhibition of CYP2C9 at 3 uM by LC/MS/MS analysis; type: ADME
[8] = target: Serine/threonine-protein kinase 3 (Homo sapiens) (UniProt Q13188); experiment: Inhibition of STK3 at 1 uM
[9] = target: Protein kinase C zeta type (Homo sapiens) (UniProt Q05513); experiment: Inhibition of PRKCZ at 1 uM
[10] = target: Dual specificity protein kinase CLK1 (Homo sapiens) (UniProt P49759); experiment: Inhibition of CLK1 at 10 uM
[11] = target: Inhibitor of nuclear factor kappa-B kinase subunit epsilon (Homo sapiens) (UniProt Q14164); experiment: Inhibition of IKBKE at 10 uM
[12] = Half life in human liver microsomes at 1 uM by LC/MS/MS analysis; type: ADME, Microsome
Summary of the method: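 Test compound incubated with human liver microsomes to measure Phase I metabolic stability. Remaining compound quantified by LC/MS/MS, and stability reported as half-life (T1/2) in minutes.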

[13] = target: Mitogen-activated protein kinase kinase kinase 9 (Homo sapiens) (UniProt P80192); experiment: Inhibition of MAP3K9 at 1 uM
[14] = target: Myosin light chain kinase 2, skeletal/cardiac muscle (Homo sapiens) (UniProt Q9H1R3); experiment: Inhibition of MYLK2 at 10 uM
[15] = target: RAC-alpha serine/threonine-protein kinase (Homo sapiens) (UniProt P31749); experiment: Inhibition of AKT1 at 10 uM
[16] = target: Serine/threonine-protein kinase pim-2 (Homo sapiens) (UniProt Q9P1W9); experiment: Inhibition of PIM2 at 10 uM
[17] = target: Mitogen-activated protein kinase 14 (Homo sapiens) (UniProt Q16539); experiment: Inhibition of MAPK14 at 10 uM
[18] = target: Casein kinase II subunit alpha (Homo sapiens) (UniProt P68400); experiment: Inhibition of CSNK2A1 at 10 uM
CYP2D6 = CYP2D6 (Homo sapiens, UniProt P10635); experiment: Inhibition of CYP2D6 at 3 uM by LC/MS/MS analysis; type: ADME
[19] = target: Aurora kinase A (Homo sapiens) (UniProt O14965); experiment: Inhibition of aurora A at 10 uM
[20] = target: Casein kinase I isoform delta (Homo sapiens) (UniProt P48730); experiment: Inhibition of CSNK1D at 1 uM
[21] = target: Serine/threonine-protein kinase Sgk1 (Homo sapiens) (UniProt O00141); experiment: Inhibition of SGK1 at 1 uM
[22] = target: Serine/threonine-protein kinase PAK 4 (Homo sapiens) (UniProt O96013); experiment: Inhibition of PAK4 at 10 uM
[23] = target: Rho-associated protein kinase 1 (Homo sapiens) (UniProt Q13464); experiment: Inhibition of ROCK1 at 1 uM
[24] = target: High affinity nerve growth factor receptor (Homo sapiens) (UniProt P04629); experiment: Inhibition of NTRK1 at 1 uM
[25] = target: Serine/threonine-protein kinase Nek2 (Homo sapiens) (UniProt P51955); experiment: Inhibition of NEK2 at 1 uM
[26] = target: Serine/threonine-protein kinase Nek2 (Homo sapiens) (UniProt P51955); experiment: Inhibition of NEK2 at 10 uM
[27] = target: Myosin light chain kinase 2, skeletal/cardiac muscle (Homo sapiens) (UniProt Q9H1R3); experiment: Inhibition of MYLK2 at 1 uM
[28] = target: Tyrosine-protein kinase ABL1 (Homo sapiens) (UniProt P00519); experiment: Inhibition of ABL1 at 1 uM
[29] = target: Serine/threonine-protein kinase TAO3 (Homo sapiens) (UniProt Q9H2K8); experiment: Inhibition of TAOK3 at 10 uM
[30] = target: Protein kinase C zeta type (Homo sapiens) (UniProt Q05513); experiment: Inhibition of PRKCZ at 10 uM
[31] = target: Fibroblast growth factor receptor 1 (Homo sapiens) (UniProt P11362); experiment: Inhibition of FGFR1 at 1 uM
[32] = target: Serine/threonine-protein kinase Sgk1 (Homo sapiens) (UniProt O00141); experiment: Inhibition of SGK1 at 10 uM
[33] = target: Epidermal growth factor receptor (Homo sapiens) (UniProt P00533); experiment: Inhibition of EGFR at 1 uM
[34] = target: Serine/threonine-protein kinase PAK 4 (Homo sapiens) (UniProt O96013); experiment: Inhibition of PAK4 at 1 uM
[35] = target: cAMP-dependent protein kinase catalytic subunit alpha (Homo sapiens) (UniProt P17612); experiment: Inhibition of PRKACA at 1 uM
[36] = target: Inhibitor of nuclear factor kappa-B kinase subunit beta (Homo sapiens) (UniProt O14920); experiment: Inhibition of IKBKB at 1 uM
[37] = target: Serine/threonine-protein kinase MARK1 (Homo sapiens) (UniProt Q9P0L2); experiment: Inhibition of MARK1 at 1 uM
[38] = target: Inhibitor of nuclear factor kappa-B kinase subunit beta (Homo sapiens) (UniProt O14920); experiment: Inhibition of IKBKB at 10 uM
[39] = target: Cyclin-dependent kinase 2 (Homo sapiens) (UniProt P24941); experiment: Inhibition of CDK2 at 1 uM
[40] = target: Glycogen synthase kinase-3 beta (Homo sapiens) (UniProt P49841); experiment: Inhibition of GSK3b at 1 uM
[41] = target: Epidermal growth factor receptor (Homo sapiens) (UniProt P00533); experiment: Inhibition of EGFR at 10 uM
[42] = target: Vascular endothelial growth factor receptor 2 (Homo sapiens) (UniProt P35968); experiment: Inhibition of KDR at 10 uM
[43] = target: Serine/threonine-protein kinase Chk2 (Homo sapiens) (UniProt O96017); experiment: Inhibition of CHEK2 at 10 uM
[44] = target: Tyrosine-protein kinase Lck (Homo sapiens) (UniProt P06239); experiment: Inhibition of LCK at 10 uM
[45] = target: Cyclin-dependent kinase 2 (Homo sapiens) (UniProt P24941); experiment: Inhibition of CDK2 at 10 uM
[46] = target: Insulin receptor (Homo sapiens) (UniProt P06213); experiment: Inhibition of INSR at 1 uM
[47] = target: MAP kinase-activated protein kinase 2 (Homo sapiens) (UniProt P49137); experiment: Inhibition of MAPKAPK2 at 10 uM
[48] = target: Serine/threonine-protein kinase 3 (Homo sapiens) (UniProt Q13188); experiment: Inhibition of STK3 at 10 uM
[49] = target: Aurora kinase A (Homo sapiens) (UniProt O14965); experiment: Inhibition of aurora A at 1 uM
[50] = target: Tyrosine-protein kinase BTK (Homo sapiens) (UniProt Q06187); experiment: Inhibition of BTK at 1 uM
[51] = target: Tyrosine-protein kinase BTK (Homo sapiens) (UniProt Q06187); experiment: Inhibition of BTK at 10 uM
[52] = target: Serine/threonine-protein kinase pim-2 (Homo sapiens) (UniProt Q9P1W9); experiment: Inhibition of PIM2 at 1 uM

Sequence of Casein kinase II subunit alpha (Homo sapiens) (P68400 whole entry, looked up): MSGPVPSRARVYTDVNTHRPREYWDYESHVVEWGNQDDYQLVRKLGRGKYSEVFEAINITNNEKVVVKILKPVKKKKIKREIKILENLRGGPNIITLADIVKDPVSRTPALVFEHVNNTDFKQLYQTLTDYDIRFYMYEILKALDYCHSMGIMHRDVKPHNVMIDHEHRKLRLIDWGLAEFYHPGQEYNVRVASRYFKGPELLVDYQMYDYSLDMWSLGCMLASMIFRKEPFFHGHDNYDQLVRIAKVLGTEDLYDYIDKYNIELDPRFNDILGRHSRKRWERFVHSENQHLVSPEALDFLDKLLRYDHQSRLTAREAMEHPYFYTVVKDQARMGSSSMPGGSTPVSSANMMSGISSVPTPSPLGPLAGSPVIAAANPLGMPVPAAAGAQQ
Sequence of Epidermal growth factor receptor (Homo sapiens) (P00533 whole entry): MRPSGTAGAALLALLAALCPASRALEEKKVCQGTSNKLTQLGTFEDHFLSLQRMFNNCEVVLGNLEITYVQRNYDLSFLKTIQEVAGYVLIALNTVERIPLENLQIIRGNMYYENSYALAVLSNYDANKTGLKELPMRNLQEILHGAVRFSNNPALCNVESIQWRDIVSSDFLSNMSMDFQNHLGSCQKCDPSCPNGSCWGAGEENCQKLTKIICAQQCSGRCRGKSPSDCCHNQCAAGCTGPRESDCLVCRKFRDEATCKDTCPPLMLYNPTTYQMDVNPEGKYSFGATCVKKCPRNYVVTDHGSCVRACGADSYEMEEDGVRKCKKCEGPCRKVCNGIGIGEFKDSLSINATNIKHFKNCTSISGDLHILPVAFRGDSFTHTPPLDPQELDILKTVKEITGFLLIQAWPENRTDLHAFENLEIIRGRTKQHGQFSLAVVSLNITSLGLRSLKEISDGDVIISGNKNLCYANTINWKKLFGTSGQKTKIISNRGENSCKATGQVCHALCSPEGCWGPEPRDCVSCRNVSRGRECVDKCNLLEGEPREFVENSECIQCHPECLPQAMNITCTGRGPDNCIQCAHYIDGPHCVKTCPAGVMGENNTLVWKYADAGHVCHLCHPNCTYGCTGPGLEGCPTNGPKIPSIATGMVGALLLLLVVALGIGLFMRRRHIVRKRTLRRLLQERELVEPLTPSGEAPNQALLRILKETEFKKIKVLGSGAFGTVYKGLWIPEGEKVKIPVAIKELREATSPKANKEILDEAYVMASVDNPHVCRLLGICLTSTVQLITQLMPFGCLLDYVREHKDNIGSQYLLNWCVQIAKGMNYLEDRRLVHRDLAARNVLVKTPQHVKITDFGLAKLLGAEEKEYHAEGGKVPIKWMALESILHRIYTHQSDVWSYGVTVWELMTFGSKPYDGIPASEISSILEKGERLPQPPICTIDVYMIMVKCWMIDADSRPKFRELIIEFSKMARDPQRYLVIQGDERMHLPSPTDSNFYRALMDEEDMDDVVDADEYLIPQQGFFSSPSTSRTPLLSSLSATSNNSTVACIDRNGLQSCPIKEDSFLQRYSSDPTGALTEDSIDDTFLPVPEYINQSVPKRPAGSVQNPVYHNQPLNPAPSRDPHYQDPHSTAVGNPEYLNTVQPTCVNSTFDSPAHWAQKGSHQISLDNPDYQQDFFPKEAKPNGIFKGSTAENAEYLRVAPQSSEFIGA
Sequence of Serine/threonine-protein kinase 3 (Homo sapiens) (Q13188 whole entry): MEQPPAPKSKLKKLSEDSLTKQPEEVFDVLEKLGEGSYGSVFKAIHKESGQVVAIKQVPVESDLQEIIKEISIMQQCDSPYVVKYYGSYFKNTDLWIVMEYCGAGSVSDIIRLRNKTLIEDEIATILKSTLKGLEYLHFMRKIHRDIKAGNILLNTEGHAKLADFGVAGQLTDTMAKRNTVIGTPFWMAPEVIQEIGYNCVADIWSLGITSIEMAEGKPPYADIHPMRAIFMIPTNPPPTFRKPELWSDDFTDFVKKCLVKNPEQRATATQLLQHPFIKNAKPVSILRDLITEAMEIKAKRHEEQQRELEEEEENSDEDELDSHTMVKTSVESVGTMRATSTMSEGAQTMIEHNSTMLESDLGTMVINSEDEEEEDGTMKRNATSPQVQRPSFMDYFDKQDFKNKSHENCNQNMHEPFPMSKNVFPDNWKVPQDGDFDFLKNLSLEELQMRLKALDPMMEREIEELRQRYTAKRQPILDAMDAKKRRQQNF
Sequence of High affinity nerve growth factor receptor (Homo sapiens) (P04629 33-796 limits assumed): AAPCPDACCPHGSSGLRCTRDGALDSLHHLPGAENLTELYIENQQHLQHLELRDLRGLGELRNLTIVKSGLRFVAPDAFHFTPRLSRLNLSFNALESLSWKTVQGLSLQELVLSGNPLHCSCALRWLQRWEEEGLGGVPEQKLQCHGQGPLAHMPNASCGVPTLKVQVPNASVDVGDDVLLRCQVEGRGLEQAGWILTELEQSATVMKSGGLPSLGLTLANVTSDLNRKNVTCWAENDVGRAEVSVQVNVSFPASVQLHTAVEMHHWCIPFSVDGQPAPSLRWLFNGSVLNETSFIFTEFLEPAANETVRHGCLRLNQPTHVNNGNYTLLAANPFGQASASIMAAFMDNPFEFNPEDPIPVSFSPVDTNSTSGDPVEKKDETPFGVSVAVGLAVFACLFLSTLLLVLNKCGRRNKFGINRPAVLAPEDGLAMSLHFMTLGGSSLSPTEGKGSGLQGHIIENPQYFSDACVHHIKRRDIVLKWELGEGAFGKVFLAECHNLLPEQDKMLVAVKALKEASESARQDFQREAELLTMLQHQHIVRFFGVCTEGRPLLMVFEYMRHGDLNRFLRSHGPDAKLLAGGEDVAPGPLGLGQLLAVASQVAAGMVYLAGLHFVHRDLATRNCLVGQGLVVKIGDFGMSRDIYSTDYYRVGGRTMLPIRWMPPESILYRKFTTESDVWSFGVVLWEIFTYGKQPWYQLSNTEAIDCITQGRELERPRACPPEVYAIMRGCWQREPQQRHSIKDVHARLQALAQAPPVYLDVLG
Sequence of Mitogen-activated protein kinase 14 (Homo sapiens) (Q16539 whole entry): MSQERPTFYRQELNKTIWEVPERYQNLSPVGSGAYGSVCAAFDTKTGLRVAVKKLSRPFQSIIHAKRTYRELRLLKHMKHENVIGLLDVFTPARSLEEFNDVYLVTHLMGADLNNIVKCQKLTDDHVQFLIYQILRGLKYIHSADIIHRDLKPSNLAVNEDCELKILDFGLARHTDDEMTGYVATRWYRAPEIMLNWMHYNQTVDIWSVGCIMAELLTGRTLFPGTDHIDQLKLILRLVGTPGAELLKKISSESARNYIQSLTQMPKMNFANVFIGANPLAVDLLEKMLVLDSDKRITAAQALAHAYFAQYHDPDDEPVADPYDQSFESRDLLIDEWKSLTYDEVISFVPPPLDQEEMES
Sequence of Tyrosine-protein kinase BTK (Homo sapiens) (Q06187 whole entry): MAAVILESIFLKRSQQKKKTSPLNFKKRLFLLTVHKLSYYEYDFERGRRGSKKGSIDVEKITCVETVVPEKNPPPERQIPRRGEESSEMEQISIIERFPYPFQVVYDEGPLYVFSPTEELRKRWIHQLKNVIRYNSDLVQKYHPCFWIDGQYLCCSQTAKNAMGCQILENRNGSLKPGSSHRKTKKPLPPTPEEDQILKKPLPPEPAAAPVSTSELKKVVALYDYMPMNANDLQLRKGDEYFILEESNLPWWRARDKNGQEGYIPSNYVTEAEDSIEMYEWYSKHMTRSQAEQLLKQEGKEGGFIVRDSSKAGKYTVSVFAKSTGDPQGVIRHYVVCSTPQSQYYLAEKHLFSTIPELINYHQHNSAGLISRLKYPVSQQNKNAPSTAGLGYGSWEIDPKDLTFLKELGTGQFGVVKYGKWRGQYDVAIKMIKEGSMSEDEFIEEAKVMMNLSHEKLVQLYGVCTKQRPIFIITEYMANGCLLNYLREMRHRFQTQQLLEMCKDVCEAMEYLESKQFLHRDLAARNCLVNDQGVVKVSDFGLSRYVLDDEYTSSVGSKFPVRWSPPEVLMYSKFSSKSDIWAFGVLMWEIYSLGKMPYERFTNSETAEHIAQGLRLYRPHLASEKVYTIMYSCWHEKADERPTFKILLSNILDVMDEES
Sequence of Aurora kinase A (Homo sapiens) (O14965 whole entry, canonical isoform): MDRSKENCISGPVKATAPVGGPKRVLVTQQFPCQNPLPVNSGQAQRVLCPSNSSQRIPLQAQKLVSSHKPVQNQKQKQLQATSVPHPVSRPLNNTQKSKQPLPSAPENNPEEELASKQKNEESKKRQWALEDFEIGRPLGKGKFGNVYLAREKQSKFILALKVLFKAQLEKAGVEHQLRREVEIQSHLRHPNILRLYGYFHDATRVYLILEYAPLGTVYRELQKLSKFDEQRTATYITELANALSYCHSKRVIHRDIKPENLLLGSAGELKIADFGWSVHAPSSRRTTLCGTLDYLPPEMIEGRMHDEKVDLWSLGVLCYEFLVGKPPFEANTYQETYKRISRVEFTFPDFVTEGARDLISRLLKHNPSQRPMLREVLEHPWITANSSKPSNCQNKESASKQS
Sequence of Serine/threonine-protein kinase pim-2 (Homo sapiens) (Q9P1W9 whole entry, looked up): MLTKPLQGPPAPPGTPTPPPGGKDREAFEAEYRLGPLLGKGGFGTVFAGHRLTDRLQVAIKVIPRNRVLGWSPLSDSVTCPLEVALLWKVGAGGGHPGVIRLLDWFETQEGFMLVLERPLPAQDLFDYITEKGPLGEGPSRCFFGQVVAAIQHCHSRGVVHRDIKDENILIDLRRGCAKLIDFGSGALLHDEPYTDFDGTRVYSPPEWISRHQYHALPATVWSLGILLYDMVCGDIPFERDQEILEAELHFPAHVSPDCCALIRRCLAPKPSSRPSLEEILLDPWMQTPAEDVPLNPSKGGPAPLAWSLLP
Sequence of Serine/threonine-protein kinase Sgk1 (Homo sapiens) (O00141 whole entry): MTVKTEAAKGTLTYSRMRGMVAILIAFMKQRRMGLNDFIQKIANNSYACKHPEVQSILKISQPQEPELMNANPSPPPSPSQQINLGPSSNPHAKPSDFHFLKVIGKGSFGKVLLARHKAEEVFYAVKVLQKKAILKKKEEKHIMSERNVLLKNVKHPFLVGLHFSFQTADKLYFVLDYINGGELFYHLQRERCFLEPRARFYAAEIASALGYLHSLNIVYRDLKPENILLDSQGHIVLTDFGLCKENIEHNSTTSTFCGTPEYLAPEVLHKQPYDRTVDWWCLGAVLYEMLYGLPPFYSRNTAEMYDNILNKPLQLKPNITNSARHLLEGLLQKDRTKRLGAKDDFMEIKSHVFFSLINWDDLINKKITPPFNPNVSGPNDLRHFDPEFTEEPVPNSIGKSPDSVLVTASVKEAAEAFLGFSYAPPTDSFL

Question: Which results are given for `CC(C)(C)c1cc(C(=O)O)c(NC(=O)Nc2ccc3[nH]ncc3c2)s1`?
Answer: inhibition [1]: 40%; inhibition [2]: 30%; solubility kinetic [3]: 143 µg/mL (≈ 399 µM); inhibition [4]: 10%; inhibition [5]: 10%; inhibition [6]: 10%; inhibition [7]: 10%; inhibition at 3 µM (CYP2C9): 55%; inhibition [8]: 0%; inhibition [9]: 20%; inhibition [10]: 10%; inhibition [11]: 10%; half-life at 1 µM [12]: > 2 h; inhibition [13]: 20%; inhibition [14]: 10%; inhibition [15]: 0%; inhibition [16]: 0%; inhibition [17]: 10%; inhibition [18]: 30%; inhibition at 3 µM (CYP2D6): 0%; inhibition [19]: 0%; inhibition [20]: 20%; inhibition [21]: 0%; inhibition [22]: 0%; inhibition [23]: 10%; inhibition [24]: 10%; inhibition [25]: 10%; inhibition [26]: 10%; inhibition [27]: 10%; inhibition [28]: 0%; inhibition [29]: 10%; inhibition [30]: 20%; inhibition [31]: 0%; inhibition [32]: 0%; inhibition [33]: 10%; inhibition [34]: 0%; inhibition [35]: 10%; inhibition [36]: 10%; inhibition [37]: 20%; inhibition [38]: 10%; inhibition [39]: 10%; inhibition [40]: 10%; inhibition [41]: 10%; inhibition [42]: 0%; inhibition [43]: 20%; inhibition [44]: 0%; inhibition [45]: 10%; inhibition [46]: 0%; inhibition [47]: 10%; inhibition [48]: 0%; inhibition [49]: 0%; inhibition [50]: 0%; inhibition [51]: 0%; inhibition [52]: 0%
